Measured values taken from ChEMBL document CHEMBL4145485, “Design, synthesis, biological evaluation and docking studies of new 3-(4,5-dihydro-1H-pyrazol/isoxazol-5-yl)-2-phenyl-1H-indole derivatives as potent antioxidants and 15-lipoxygenase inhibitors” (Eur J Med Chem, 2018).
≈ marks a conversion by molar mass, not a printed value.

Key:
[1] = Antioxidant activity assessed as inhibition of DPPH radical formation after 30 mins; format: functional
How it was run: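 Test compound at […] mixed 1:1 with […], kept dark at room temperature 30 min, absorbance read at 517 nm. Ascorbic acid as positive control, DMSO as blank. % scavenging taken against a no-compound control. IC50 by linear regression of the dose-response, in mg/mL, mean ± SD of three replicates.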

[2] = Inhibition of soybean 15-LOX using arachidonic acid or linoleic acid as substrate preincubated with enzyme followed by substrate addition up to 5 mins by chromogenic method; parameters: species or system Glycine max
How it was run: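 Kit-based assay: soybean LOX pre-mixed with test compound ([…], in DMSO), started with arachidonic or linoleic acid, shaken at least 5 min. Chromogen added to stop and develop, absorbance at 490–500 nm. Quercetin as positive control, DMSO as 100% activity, buffer as blank. IC50 from non-linear dose-response of % inhibition.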

[3] = Antioxidant activity in PBS buffer assessed as NO scavenging activity after 90 mins in presence of sodium nitroprusside by Griess assay; format: functional
How it was run: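 Test compound at […] mixed 1:1 with 10 mM sodium nitroprusside in PBS pH 7.4, held 90 min at room temperature. Equal volume of Griess reagent (1% sulphanilamide, 0.1% naphthyl ethylene diamine in 2.5% […]) added, absorbance at 546 nm. Ascorbic acid as positive control, DMSO as blank. IC50 by linear regression, mg/mL, mean ± SD of three.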

[4] = Antioxidant activity assessed as superoxide dismutase-like activity by measuring inhibition of xanthine oxidase-induced superoxide anion level measured ever 30 secs for 5 mins by NBT reduction assay; format: functional
How it was run: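 Kit-based assay at room temperature in cuvettes: reaction buffer, xanthine and NBT, then test compound ([…]), then xanthine oxidase. A550 read every 30 s from 30 s to 5 min 30 s. Rate per minute compared with a negative control gives % inhibition. IC50 from non-linear dose-response, mean ± SEM of three. Ascorbic acid as reference.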

[5] = Potency index, ratio of ascorbic acid IC50 to compound IC50 for antioxidant activity assessed as inhibition of DPPH radical; format: functional
Glycine max = assay: Potency index, ratio of quercetin IC50 to compound IC50 for inhibition of soybean 15-LOX
[6] = Potency index, ratio of ascorbic acid IC50 to compound IC50 for antioxidant activity in PBS buffer assessed as NO scavenging activity; format: functional
[7] = Potency index, ratio of ascorbic acid IC50 to compound IC50 for antioxidant activity assessed as superoxide dismutase-like activity by measuring inhibition of xanthine oxidase-induced superoxide anion level; format: functional

| Compound | IC50 [1] [µg/mL] | IC50 [2] [µM] | IC50 [3] [µg/mL] | IC50 [4] [µM] | Ratio IC50 (Glycine max) | Ratio IC50 [5] | Ratio IC50 [6] | Ratio IC50 [7] |
| --- | --- | --- | --- | --- | --- | --- | --- | --- |
| O=C(c1ccccc1)N1N=C(c2cccnc2)CC1c1c(-c2ccccc2)[nH]c2ccccc12 (configuration not stated) | 48.21 (≈ 109 µM) | 7.23 | 50.33 | 4.62 |  |  |  |  |
| O=c1c(O)c(-c2ccc(O)c(O)c2)oc2cc(O)cc(O)c12 [QUERCETIN] |  | 6.87 |  |  |  |  |  |  |
| c1ccc(-c2[nH]c3ccccc3c2C2CC(c3cccs3)=NN2)cc1 (configuration not stated) | 18.3 (≈ 53.3 µM) | 9.41 | 24.04 | 6.51 |  |  |  |  |
| CC(=O)N1N=C(c2ccncc2)CC1c1c(-c2ccccc2)[nH]c2ccccc12 (configuration not stated) | 98.54 (≈ 259 µM) | 8.74 | 29.14 | 5.47 |  |  |  |  |
| CN1N=C(c2ccncc2)CC1c1c(-c2ccccc2)[nH]c2ccccc12 (configuration not stated) | 33.1 (≈ 93.9 µM) | 9.32 | 37.1 | 5.41 |  |  |  |  |

The next lines start with results.

| IC50 [1] [µg/mL] | IC50 [2] [µM] | IC50 [3] [µg/mL] | IC50 [4] [µM] | Ratio IC50 (Glycine max) | Compound | Ratio IC50 [5] | Ratio IC50 [6] | Ratio IC50 [7] |
| --- | --- | --- | --- | --- | --- | --- | --- | --- |
| 23.4 (≈ 133 µM) |  | 24.5 | 3.54 |  | O=C1O[C@H]([C@@H](O)CO)C(O)=C1O [ASCORBIC ACID] |  |  |  |
| 117.5 (≈ 341 µM) | 7.51 | 233.4 | 4.26 |  | c1ccc(-c2[nH]c3ccccc3c2C2CC(c3cccs3)=NO2)cc1 (configuration not stated) |  |  |  |
| 59.94 (≈ 177 µM) | 4.89 | 70.5 | 1.87 |  | c1ccc(-c2[nH]c3ccccc3c2C2CC(c3ccncc3)=NO2)cc1 (configuration not stated) |  |  |  |
| 107.32 (≈ 243 µM) | 5.14 | 52.54 | 4.27 |  | O=C(c1ccccc1)N1N=C(c2ccncc2)CC1c1c(-c2ccccc2)[nH]c2ccccc12 (configuration not stated) |  |  |  |
| 13.61 (≈ 40.2 µM) | 3.84 | 35.01 | 1.78 | 1.8 | c1ccc(-c2[nH]c3ccccc3c2C2CC(c3cccnc3)=NN2)cc1 (configuration not stated) | 1.7 | 0.7 | 2 |
| 60.7 (≈ 179 µM) | 6.71 | 116.7 | 3.54 |  | c1ccc(-c2[nH]c3ccccc3c2C2CC(c3cccnc3)=NO2)cc1 (configuration not stated) |  |  |  |
| 15.83 (≈ 46.8 µM) | 6.54 | 20.99 | 3.24 |  | c1ccc(-c2[nH]c3ccccc3c2C2CC(c3ccncc3)=NN2)cc1 (configuration not stated) |  |  |  |
| 37.97 (≈ 99.8 µM) | 4.56 | 29.8 | 2.57 |  | CC(=O)N1N=C(c2cccnc2)CC1c1c(-c2ccccc2)[nH]c2ccccc12 (configuration not stated) |  |  |  |
